The results in this text go back to ChEMBL document CHEMBL4808166, “Exploring the Chemistry of Alkaloids from Malaysian Mitragyna speciosa (Kratom) and the Role of Oxindoles on Human Opioid Receptors” (J Nat Prod, 2021).

The target in test [1] is Delta-type opioid receptor (Homo sapiens) (UniProt P41143). Description: Displacement of [3H]DADLE from human recombinant delta opioid receptor expressed in Chem-1 (RBL) cells at 10000 nM incubated for 60 mins by radiometric scintillation analysis. The format is cell-based. The gist of the method:
(§1)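 δ receptor: membranes of human recombinant Chem-1 (RBL) cells with [3H]DADLE 0.5 nM. Nonspecific binding defined with 10 μM naltrexone. Incubated 60 min at room temperature. Test concentrations 0.1 and 10 μM. Bound ligand collected by rapid vacuum filtration on glass fiber filters, followed by ice-cold buffer rinses. Read-out is percent displacement.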

Test [2] concerns the target T1, Mu-type opioid receptor (Homo sapiens, UniProt P35372). Description: biochemical. It is filed as cell-based, HEK293.
Test [3] has as its target Kappa-type opioid receptor (Homo sapiens) (UniProt P41145). Description: Displacement of [3H]U69593 from human recombinant kappa opioid receptor expressed in Chem-1 (RBL) cells at 10000 nM incubated for 60 mins by radiometric scintillation analysis. The format is cell-based. The gist of the method:
(§2)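 κ receptor: human recombinant RBL cell membranes with [3H]U69,593 0.5 nM. Nonspecific binding defined with 10 μM naloxone. Incubated 60 min at room temperature. Screened at 0.1 and 10 μM. Bound fraction separated by vacuum filtration on glass fiber filters with ice-cold buffer washes. Read-out is percent displacement.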
A general note: In a radioligand displacement assay an active substance lowers the binding of a labelled ligand.

Test [4] has as its target Delta-type opioid receptor (Homo sapiens) (UniProt P41143). Description: Displacement of [3H]DADLE from human recombinant delta opioid receptor expressed in Chem-1 (RBL) cells at 100 nM incubated for 60 mins by radiometric scintillation analysis. The format is cell-based. In a few lines:
as §1

For test [5], the target named is T1, Mu-type opioid receptor. Description: Displacement of [3H]DAMGO from human recombinant mu opioid receptor expressed in HEK293 cells at 100 nM incubated for 120 mins by radiometric scintillation analysis. The format is cell-based. In a few lines:
(§3)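 Nonspecific binding defined with 10 μM naloxone. Incubation 120 min at room temperature. Compounds at 0.1 and 10 μM. Rapid vacuum filtration through presoaked glass fiber filters, rinsed with ice-cold buffer. Read-out is percent displacement.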

For test [6], the target named is Kappa-type opioid receptor (Homo sapiens) (UniProt P41145). Description: Displacement of [3H]U69593 from human recombinant kappa opioid receptor expressed in Chem-1 (RBL) cells at 100 nM incubated for 60 mins by radiometric scintillation analysis. The format is cell-based. The gist of the method:
as §2

The target of test [7] is T1, Mu-type opioid receptor. Description: Displacement of [3H]DAMGO from human recombinant mu opioid receptor expressed in HEK293 cells at 10000 nM incubated for 120 mins by radiometric scintillation analysis. It is filed as cell-based. The gist of the method: as §3
In test [8] the test system is Rattus norvegicus. Description: Antinociceptive activity in iv dosed Sprague-Dawley rat assessed as hot plate latency compound administered as cumulative dose at 5 mins intervals in presence of naltrexone by Hot-plate test. The format is functional, organism-based. The gist of the method: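 Adult female and male Sprague-Dawley rats (10 weeks, n = 6, three per sex) with right external jugular vein catheter. Vehicle 5% Tween 80 + 5% propylene glycol in sterile water, 1.0 mL/kg i.v. After baseline, vehicle then ascending cumulative doses every 5 min, then naltrexone 0.1 mg/kg i.v. Plate at 52 °C, 60 s cutoff. Latency converted to %MPE; ED50 (95% CI) by linear regression.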
Background: Thermal pain tests record how soon the animal reacts.

In test [9] the test system is Rattus norvegicus. Description: Antinociceptive activity in iv dosed Sprague-Dawley rat assessed as hot plate latency compound administered as cumulative dose at 5 mins intervals by Hot-plate test. It is filed as functional. In a few lines: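 Adult female and male Sprague-Dawley rats (10 weeks, n = 6, three per sex) with right external jugular vein catheter. Vehicle 5% Tween 80 + 5% propylene glycol in sterile water, 1.0 mL/kg i.v. After baseline, vehicle then ascending cumulative doses every 5 min, then naltrexone 0.1 mg/kg i.v. Plate at 52 °C, 60 s cutoff.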

What is called Ki is the equilibrium dissociation constant of an inhibitor or competing ligand from its target. In general, ED50 refers to the midpoint of the dose-response relation.

Calls of active or inactive are those of the source.

Kappa-type opioid receptor (Homo sapiens), sequence (P41145 whole entry): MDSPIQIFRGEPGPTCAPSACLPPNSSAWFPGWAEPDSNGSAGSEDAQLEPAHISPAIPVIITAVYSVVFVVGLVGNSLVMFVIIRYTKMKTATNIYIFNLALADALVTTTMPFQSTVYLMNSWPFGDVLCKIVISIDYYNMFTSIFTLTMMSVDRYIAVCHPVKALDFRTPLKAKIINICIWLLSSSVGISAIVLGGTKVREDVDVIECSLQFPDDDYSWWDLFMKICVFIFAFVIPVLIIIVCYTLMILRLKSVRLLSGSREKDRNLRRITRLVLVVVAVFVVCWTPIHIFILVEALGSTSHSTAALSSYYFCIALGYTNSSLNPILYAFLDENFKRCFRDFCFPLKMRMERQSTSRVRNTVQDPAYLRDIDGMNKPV
Delta-type opioid receptor (Homo sapiens), sequence (P41143 whole entry): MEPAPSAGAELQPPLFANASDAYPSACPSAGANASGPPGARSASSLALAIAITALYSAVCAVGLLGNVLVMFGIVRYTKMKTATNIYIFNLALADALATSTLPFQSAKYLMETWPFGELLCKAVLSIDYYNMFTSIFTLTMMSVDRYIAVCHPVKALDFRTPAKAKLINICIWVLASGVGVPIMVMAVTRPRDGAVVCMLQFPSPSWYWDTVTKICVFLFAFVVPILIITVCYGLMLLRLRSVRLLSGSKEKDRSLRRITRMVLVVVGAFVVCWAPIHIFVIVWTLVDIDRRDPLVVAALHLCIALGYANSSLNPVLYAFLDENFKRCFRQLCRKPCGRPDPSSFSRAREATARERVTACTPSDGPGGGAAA
T1 sequence (P35372 whole entry): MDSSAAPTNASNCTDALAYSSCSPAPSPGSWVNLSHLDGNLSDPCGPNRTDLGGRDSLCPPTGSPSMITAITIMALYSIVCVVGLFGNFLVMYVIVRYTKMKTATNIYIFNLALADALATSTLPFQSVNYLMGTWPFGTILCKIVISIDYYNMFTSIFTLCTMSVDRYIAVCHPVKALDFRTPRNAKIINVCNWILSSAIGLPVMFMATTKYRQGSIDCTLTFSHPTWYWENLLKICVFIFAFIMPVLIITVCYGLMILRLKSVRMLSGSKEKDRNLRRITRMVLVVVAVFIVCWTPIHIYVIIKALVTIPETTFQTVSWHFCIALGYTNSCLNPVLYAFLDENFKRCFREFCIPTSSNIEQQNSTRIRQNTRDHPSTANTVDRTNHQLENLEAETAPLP

In the case of `CC[C@@H]1C[N+]2([O-])CCc3c([nH]c4cccc(OC)c34)[C@H]2C[C@@H]1/C(=C\OC)C(=O)OC` (stereo partly drawn), the Activity in test [1] came to 53.5%; in test [3], 80.9%; in test [4], 5.1%; in test [5], 10.5%; in test [6] it was 6.6%; in [7], 84.6%. This molecule had a Ki in test [2] of 553 nM.

Consider `CC[C@@H]1CN2CC[C@]3(C(=O)Nc4ccccc43)[C@@H]2C[C@@H]1/C(=C\OC)C(=O)OC` [CORYNOXINE B], for which the Activity is 65.5% in test [1]; 51.8% in test [3]; -4.4% in test [4]; 45.4% in test [5]; 4.5% in [6]; 94.4% in [7]. In test [2], the Ki turned out to be 110 nM.

For the molecule `CC[C@@H]1CN2CC[C@]3(C(=O)Nc4cccc(OC)c43)[C@@H]2C[C@@H]1/C(=C\OC)C(=O)OC`, the Activity was 87.1% in [1]; 23% in [3]; 10.4% in test [4]; 7.3% in test [5]; 5% in test [6]; 66.5% in test [7]. For the same molecule, the inhibition constant (Ki) in [2] turned out to be 1720 nM.

Regarding `O=C1CC[C@@]2(O)[C@H]3Cc4ccc(O)c5c4[C@@]2(CCN3CC2CC2)[C@H]1O5`, the result in [8] was inactive.

For `CC[C@@H]1CN2CC[C@@]3(C(=O)Nc4ccccc43)[C@@H]2C[C@@H]1/C(=C\OC)C(=O)OC` [CORYNOXINE], the Activity in test [1] is 73.8%; in test [3], 75.3%; in [4], -3.9%; in [5], 80.1%; in [6], 3.8%; in [7], 97.8%. For the same molecule, the affinity in [2], expressed as Ki, was 16.4 nM. In [9], the ED50 worked out at 6.75 mg/kg.

`C=C[C@H]1CN2CCc3c([nH]c4cccc(OC)c34)[C@@H]2C[C@@H]1/C(=C\OC)C(=O)OC`: the Ki in test [2] is 410 nM.

For `CC[C@@H]1CN2CC[C@@]3(C(=O)Nc4cccc(O)c43)[C@H]2C[C@@H]1/C(=C\OC)C(=O)OC`, the Activity turned out to be 27.1% in test [1]; 37.3% in test [3]; 0% in [4]; 13.1% in [5]; 0.1% in test [6]; 83.3% in test [7]. In [2], this molecule yielded a Ki of 789 nM.
